MDM2 E3 inh: MDM2-luciferase reporter signal enhancers, primary screen, MDM2 E3 ligase inhibitor project, cell-based, luminescence, 1536-well. AID 1230, 2008. 210,000 tested, 0.11% active. signal enhancement, % at 5 µM. cell-based MDM2 ubiquitination luciferase reporter, 2 h; 0 = plate control, 100 = twice control, blank-subtracted. E3 ubiquitin-protein ligase Mdm2 (Homo sapiens), Q00987;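 active = signal enhancement of 30% or more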;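 also: luminescence tracks abundance of the self-degrading MDM2-luciferase fusion protein; higher signal means inhibition of MDM2 E3 ligase activity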
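Test system: stable mammalian line carrying autodegrading MDM2–luciferase fusion reporter; quantity: 2000 cells in each well; times: 4 h cell settling then 2 h compound exposure, 37 °C; detection: luminescence with SteadyLite reagent, 15 min at room temperature; evaluation: percent signal gain over controls, blank-subtracted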
S1P4 agonist: S1P4 receptor agonists, primary screen, cell-based; Sphingosine 1-phosphate receptor 4 (Homo sapiens), O95977; S1P4-expressing cell line, agonist reporter assay; activation, % at 4.98 µM; 220,000 tested, 0.35% active; in the data active = activation above about 11%;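 also: 0% = DMSO vehicle and 100% = reference agonist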
S1P4 antagonist: S1P4 receptor antagonists, primary screen, cell-based; Sphingosine 1-phosphate receptor 4 (Homo sapiens), O95977; AID 1510, 2009; S1P4-expressing cells, antagonist mode, reporter read-out; inhibition, % at 4.98 µM; 220,000 tested, 0.26% active; in the data active = inhibition above about 29%;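 also: 0% = wells stimulated with agonist and 100% = vehicle wells without agonist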
L major viab: Leishmania major promastigote growth inhibition, primary screen; inhibition, % at 10 µM; 200,000 tested, 9% active; Leishmania major promastigotes, resazurin fluorescence viability; AID 1063, 2008; in the data active = inhibition above about 50%;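 also: promastigotes grown with compound for 44 hours at 28 °C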
S1P3 antag: S1P3 receptor antagonists, primary screen, cell-based | inhibition, % at 4.98 µM | CHO S1P3 NFAT-BLA reporter, FRET fluorescence, antagonist mode | AID 485, 2006 | Sphingosine 1-phosphate receptor 3 (Homo sapiens), Q99500 | 170,000 tested, 0.27% active;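 active = inhibition above the plate cutoff, the mean inhibition of test wells on that plate plus 3 SD, cut at about 28% in these data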;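 also: cells challenged with S1P at its EC80 of 0.8 µM; blue over green emission ratio from cleaved BLA substrate after 4 h stimulation; 0% = S1P-stimulated wells and 100% = unstimulated DMSO-only wells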
Target sequence (Q99500 whole entry, looked up): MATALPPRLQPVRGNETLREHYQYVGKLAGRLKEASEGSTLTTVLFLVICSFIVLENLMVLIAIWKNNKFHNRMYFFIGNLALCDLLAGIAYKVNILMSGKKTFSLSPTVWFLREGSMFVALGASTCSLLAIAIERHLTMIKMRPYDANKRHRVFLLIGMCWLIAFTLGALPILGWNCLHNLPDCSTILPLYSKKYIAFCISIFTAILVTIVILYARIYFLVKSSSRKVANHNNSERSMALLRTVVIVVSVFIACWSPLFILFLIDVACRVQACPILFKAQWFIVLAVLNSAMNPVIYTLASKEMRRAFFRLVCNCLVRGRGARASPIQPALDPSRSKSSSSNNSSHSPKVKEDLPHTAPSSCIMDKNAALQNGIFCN
* marks the source's active call; other numbers are inactive results; nt = not tested or not shown. The sample as a whole holds a higher share of hits than the screen did.

SMILES	MDM2 E3 inh	S1P4 agonist	S1P4 antagonist	L major viab	S1P3 antag
COc1ccc(CNC(=O)N[C@H](C(=O)O)C(C)C)cc1OC	nt	-1	3	nt	-3
O=C1C2=C(Nc3ccccc3SC2c2ccco2)c2ccccc21 (stereo unspecified)	-33	0	-1	99*	-16
Cc1ccc(CSC(Nc2ccc(F)cc2)=C(C#N)C#N)cc1	-17	1	-2	58*	-1
COc1cc([N+](=O)[O-])ccc1NC(=O)CC1SC(=Nc2ccc(F)cc2)N(CCC2=CCCCC2)C1=O (stereo unspecified)	-13	0	-6	34	14
O=C(C1CCCCC1)N1CCN(S(=O)(=O)c2ccc(Cl)cc2)CC1	7	0	9	0	-8
CCC(CO)NCc1ccc(-c2ccccc2)cc1 (stereo unspecified)	-11	0	-23	89*	-3
CC(C)(C)c1cc(C(=O)N/N=C/c2ccccc2O)n(-c2ccccc2)n1	-2	4	-8	99*	-22
OC(COc1cccc2ccccc12)CN1CCN(c2ccc(Cl)cc2)CC1 (stereo unspecified)	-8	0	4	nt	10
O=[N+]([O-])c1ccc2[nH]c(O)c(N=NC3CS(=O)(=O)CC3O)c2c1 (stereo unspecified)	0	2	4	nt	-7
COc1ccc(S(=O)(=O)N2CCCCCC2)cc1	-18	2	-11	-4	nt
Cc1ccc(NC(=O)N(CCCN2CCOCC2)Cc2cccnc2)cc1C	-14	4	-10	65*	nt
CN(C(=O)c1ccc(S(=O)(=O)c2cccc(Cl)c2)c([N+](=O)[O-])c1)C1CCCCC1	-26	-2	-13	100*	-3
COc1ccc(C(=O)/C=C/C(=O)N(Cc2ccc(F)cc2)C(C(=O)NC2CCCCC2)c2ccncc2)c(O)c1 (stereo unspecified)	-9	0	-24	71*	9
O=S1(=O)NC(=NCCOCCO)c2ccccc21	nt	-1	4	1	-4
CCN(CC)C(=O)C1CCCN(Cc2cccc(Oc3ccccc3)c2)C1 (stereo unspecified)	-3	3	11	nt	0
C=C1CCN([C@@H](C)C(=O)NCc2ccc(Cl)cc2)S(=O)(=O)c2ccccc21	-4	nt	nt	nt	nt
COc1ccc(NC(=S)N(CCN(C)C)C(C)c2ccco2)cc1 (stereo unspecified)	-10	-1	-4	51*	-16
COC(=O)c1cc(NC(=O)C2CCCN(S(=O)(=O)c3c(C)n[nH]c3C)C2)cc(C(=O)OC)c1 (stereo unspecified)	1	-1	-14	-2	-1
O=C(/C=C/c1ccccc1Cl)c1cccnc1	-6	-3	5	98*	nt
COc1ccccc1Nc1nc(NCC2CCCO2)c2ccccc2n1 (stereo unspecified)	-17	3	-15	100*	18
Cc1ccc(S(=O)(=O)N(c2ccc(Br)cc2)C2C=CS(=O)(=O)C2)cc1 (stereo unspecified)	-9	0	6	17	4
Cc1cc(Nc2ccc(Cl)cc2)nc(NCc2ccccc2)n1	-17	-1	-8	100*	-1
O=C(Nc1nn[nH]n1)C12CC3CC(CC(C3)C1)C2	-13	1	-19	0	nt
O=C(NC(Cc1ccc(F)cc1)C(=O)O)c1ccccc1 (stereo unspecified)	-15	-4	-7	70*	-1
Cc1ccc(NC(=O)C(OC(=O)c2ccc(NC(N)=O)cc2)c2ccccc2)cc1Cl (stereo unspecified)	-10	4	-17	5	-5
SMILES	MDM2 E3 inh	S1P4 agonist	S1P4 antagonist	L major viab	S1P3 antag
Cc1ccc(C2=NNC3(CCOC(C)(C)C3)S2)cc1 (stereo unspecified)	1	0	-1	1	-16
Clc1cc(Br)ccc1OCCn1ccnc1	-12	2	-41	28	-3
CC(=O)Nc1cccc(Oc2ncnc3scc(-c4ccc(C)cc4)c23)c1	-2	2	-15	2	4
COc1ccc(S(=O)(=O)Nc2ccccc2-c2nnn(CC(=O)Nc3ccccc3OC)n2)cc1	-2	1	-24	98*	3
c1ccc(-c2ccc(OCCCn3cncn3)cc2)cc1	-11	1	-23	96*	3
COc1ccc(OC)c(S(=O)(=O)N2CCC(C(=O)Nc3cc(C)ccc3C)CC2)c1	25	3	0	0	nt
COc1ccc(/C=C2\SC(=O)N(CCNC(=O)Cn3cnnn3)C2=O)cc1	-19	-2	-20	56*	nt
COc1ccc(Cl)cc1NC(=O)COC(=O)CNC(=O)c1ccc([N+](=O)[O-])c(C)c1	-12	0	-7	56*	-7
Cc1cnc(NC(=O)c2cc3c(C)nn(Cc4ccccc4Cl)c3s2)s1	-3	0	-10	60*	14
CCC(C)[C@H](N)c1nnc(SCC(=O)c2ccc(Cl)cc2)o1 (stereo partly specified)	-4	-2	1	90*	nt
Oc1ccc(Nc2nc(N3CCCC3)c3ccccc3n2)cc1	-16	0	-18	100*	2
CCCNC(=O)c1ccc(CN2CCOCC2)cc1	-15	0	-20	-6	-12
Cc1ccc2nsnc2c1S(=O)(=O)NCCc1c(C)[nH]c2ccc(F)cc12	-14	0	-1	98*	nt
O=C(OCCCN1CCOCC1)c1ccc(O)c(O)c1	-11	0	0	nt	-11
COc1cccc(C(=O)Nc2cccc(C(=O)NCC(C)C)c2)c1	-15	0	-13	64*	-6
COC(=O)c1cnn(-c2ccc(C)c(C)c2)c1-n1cccc1	-22	-1	0	65*	2
CCOC(=O)c1c(NC(=O)c2ccco2)n(C2CCCCC2)c2nc3ccccc3nc12	-14	3	-2	100*	nt
CN1CCN(c2ccccc2NC(=O)c2ccc(N3CCCCC3)c([N+](=O)[O-])c2)CC1	nt	0	-7	17	-5
COc1ccccc1OCCCOc1c(C)cc(C)cc1Br	-8	1	-6	37	6
CCCC(=O)Nc1sc2c(c1C(=O)Nc1ccccn1)CCCC2	-5	0	15	11	11
COc1ccc(COc2cc(-c3cccc(OC)c3)nc3ccc(N)cc23)cc1	nt	2	9	76*	-8
CC(NCc1ccncc1)C12CC3CC(CC(C3)C1)C2 (stereo unspecified)	-2	3	-14	69*	-3
CC(=O)Nc1ccc(C(=O)OCc2ccc(Cl)cc2)cc1	3	0	0	34	nt
COc1ccc2[nH]c3c(N4CCC(O)(c5cccc(C(F)(F)F)c5)CC4)ncnc3c2c1	-10	0	-19	100*	nt
CC1(C)CC2CC(C)(CN2S(=O)(=O)c2ccc(C(=O)Nc3ccc(Cl)c(S(=O)(=O)N4CCOCC4)c3)cc2)C1 (stereo unspecified)	-18	-1	-4	97*	nt
CCOC(=O)CC1C(=O)NCCN1S(=O)(=O)c1ccc(C)cc1 (stereo unspecified)	-31	2	-14	-7	-8
Cc1cc(C)n2nc(/C(C#N)=C/c3ccccn3)c(C#N)c2n1	-2	3	-11	97*	-9
